Experimental data published in ChEMBL document CHEMBL4765245 (Eur J Med Chem, 2020).
Structures can show the parent of a compound that is named as a salt.

How the values were obtained:
HeLa = assay: Cytotoxicity against human HeLa cells assessed as reduction in cell viability incubated for 72 hrs measured by crystal violet based micro plate reader method; conditions: hela, 72 h
In short: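 Two-day-old confluent HeLa Ohio monolayers exposed to half-log dilutions (100 μM downward) in 2% FCS medium for 72 h at 37 °C, 5% CO2. Cells fixed and stained with crystal violet/formalin, dye eluted with acidified citrate-ethanol, OD read at 550/630 nm. Viability expressed relative to six mock-treated controls; CC50 is the mean of at least 3 tests.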

Coxsackievirus B3 [1] = assay: Antiviral activity against Coxsackievirus B3 Nancy infected in human HeLa cell line assessed as inhibition of virus-induced cytopathic effect measured after 48 hrs by crystal violet uptake assay; assay type: functional, organism-based
In short: (§1)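 HeLa Ohio monolayers, 2 days old and confluent, in MEM with 2% FCS. Serial half-log compound dilutions from 100 μM were added just before CVB3 infection. Activity was calculated per Pauwels against six cell and six virus controls; mean IC50 from ≥3 experiments.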

Coxsackievirus B3 [2] = assay: Antiviral activity against wild type Coxsackievirus B3 97927 infected in human HeLa cell line assessed as inhibition of virus-induced cytopathic effect measured after 48 hrs by crystal violet uptake assay; assay type: functional, organism-based
In short: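 Coxsackievirus B3 infection of 2-day-old HeLa Ohio monolayers in 2% FCS medium. Half-log dilutions from 100 μM added just before infection; guanidine hydrochloride served as positive control. Antiviral activity calculated per Pauwels; IC50 is the mean of at least 3 separate tests.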

Coxsackievirus B3 [3] = assay: Antiviral activity against pleconaril-resistant Coxsackievirus B3 97927 11207T/I1092 mutant infected in human HeLa cell line assessed as inhibition of virus-induced cytopathic effect measured after 48 hrs by crystal violet uptake assay; assay type: functional, organism-based; in short: as §1
rhinovirus B5 = assay: Antiviral activity against Rhinovirus B5 infected in human HeLa cell line assessed as inhibition of virus-induced cytopathic effect measured after 72 hrs by crystal violet uptake assay; assay type: functional, organism-based
In short: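 HeLa Ohio monolayers, 1 day old, in 2% FCS medium. Compound added as serial half-log dilutions from 100 μM immediately before rhinovirus infection. CPE read at 72 h by crystal violet staining, elution and OD 550/630 nm, with six cell and six virus controls per plate. Activity calculated per Pauwels; IC50 is the mean of at least 3 experiments.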

rhinovirus B14 = assay: Antiviral activity against Rhinovirus B14 infected in human HeLa cell line assessed as inhibition of virus-induced cytopathic effect measured after 72 hrs by crystal violet uptake assay; assay type: functional, organism-based
In short: (§2)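 HeLa Ohio monolayers, 1 day old, in 2% FCS medium. Compound added as serial half-log dilutions from 100 μM immediately before rhinovirus infection. Activity calculated per Pauwels; IC50 is the mean of at least 3 experiments.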

Coxsackievirus B3 [4] = assay: Antiviral activity against pleconaril-resistant Coxsackievirus B3 97927 11207M/I1092 mutant infected in human HeLa cell line assessed as inhibition of virus-induced cytopathic effect measured after 48 hrs by crystal violet uptake assay; assay type: functional, organism-based; in short: as §1
rhinovirus A2 = assay: Antiviral activity against Rhinovirus A2 infected in human HeLa cell line assessed as inhibition of virus-induced cytopathic effect measured after 72 hrs by crystal violet uptake assay; assay type: functional, organism-based; in short: as §2
Coxsackievirus B3 [5] = assay: Antiviral activity against pleconaril-resistant Coxsackievirus B3 97927 11207K/I1092 mutant infected in human HeLa cell line assessed as inhibition of virus-induced cytopathic effect measured after 48 hrs by crystal violet uptake assay; assay type: functional, organism-based; in short: as §1
[6] = Enterovirus B, Nancy, HeLa, 48 h, read-out: IC50
[7] = Enterovirus B, 97927, HeLa, 48 h, read-out: IC50
[8] = Rhinovirus B, HeLa, 72 h, read-out: IC50
[9] = Rhinovirus A, HeLa, 72 h, read-out: IC50

Row | SMILES | CC50 (HeLa) [µM] | IC50 (Coxsackievirus B3 [1]; [6]) [µM] | IC50 (Coxsackievirus B3 [2]; [7]) [µM] | IC50 (Coxsackievirus B3 [3]; read-out: IC50) [µM] | IC50 (rhinovirus B5; [8]) [µM] | IC50 (rhinovirus B14; [8]) [µM] | IC50 (Coxsackievirus B3 [1]) | IC50 (Coxsackievirus B3 [4]) [µM] | IC50 (rhinovirus A2; [9]) [µM] | IC50 (rhinovirus B5) | IC50 (Coxsackievirus B3 [5]) | IC50 (Coxsackievirus B3 [3]) | IC50 (Coxsackievirus B3 [5]; read-out: IC50) [µM] | IC50 (rhinovirus B14) | IC50 (Coxsackievirus B3 [2]) | IC50 (rhinovirus A2)
1 | CN(C)C(=O)c1cc(CCCOc2ccc(-c3noc(C(F)(F)F)n3)cn2)on1 | 48.8 | 22.2 | 5.95 | 17.4 | 4.28 | 0.12 | – | – | – | – | – | – | – | – | – | –
2 | CCOC(=O)c1cc(CCCOc2ccc(-c3noc(C(F)(F)F)n3)cc2[N+](=O)[O-])on1 | > 100 | – | 0.148 | 3.99 | – | 2.93 | Not Active | 0.18 | 47.7 | Not Active | – | – | – | – | – | –
3 | CCNC(=O)c1cc(CCCOc2c(C)cc(-c3noc(C(F)(F)F)n3)cc2C)on1 | > 100 | – | 0.05 | – | – | 0.18 | – | 0.48 | 0.6 | – | Not Active | Not Active | – | – | – | –
4 | CN(C)C(=O)c1cc(CCCOc2ccc(-c3noc(C(F)(F)F)n3)cc2)on1 | 28 | 10.8 | 0.458 | 8.11 | 1.74 | 0.04 | – | 0.02 | 4.61 | – | – | – | 27.5 | – | – | –
5 | CNC(=O)c1cc(CCCOc2ccc(-c3noc(C(F)(F)F)n3)cc2C(F)(F)F)on1 | > 100 | 14.1 | 0.02 | 1.04 | – | – | – | 0.06 | 0.96 | Not Active | Not Active | – | – | Not Active | – | –
6 | CN(C)C(=O)c1cc(CCCOc2ccc(-c3noc(C(F)(F)F)n3)cc2F)on1 | 20.2 | 18.5 | 0.025 | 1.44 | 4.04 | 0.05 | – | 0.06 | 3.77 | – | Not Active | – | – | – | – | –
7 | CCOC(=O)c1cc(CCCOc2ccc(-c3noc(C(F)(F)F)n3)cc2NC(C)=O)on1 | > 100 | – | – | – | – | – | Not Active | – | – | Not Active | – | – | – | Not Active | Not Active | Not Active
8 | CCOC(=O)c1cc(CCCOc2ccc(-c3noc(C(F)(F)F)n3)cc2C)on1 | 35.1 | 19 | 0.062 | 1.23 | – | 0.52 | – | 0.61 | – | Not Active | Not Active | – | – | – | – | Not Active
9 | N=C(N)N [GUANIDINE HYDROCHLORIDE] | – | 423 | 592 | 725 | – | – | – | 682 | – | – | – | – | 664 | – | – | –
10 | COc1ccc(-c2cc(CCCOc3c(C)cc(-c4noc(C(F)(F)F)n4)cc3C)on2)cc1OC | 41.9 | – | – | – | – | 2.78 | – | – | 2.11 | – | – | – | – | – | Not Active | –
11 | CCOC(=O)c1cc(CCCOc2ccc(-c3noc(C(F)(F)F)n3)cc2)on1 | > 100 | – | 0.746 | 42.9 | – | 0.34 | Not Active | 6.54 | – | Not Active | – | – | – | – | – | Not Active
12 | CN(C)C(=O)c1cc(CCCOc2ccc(-c3noc(C(F)(F)F)n3)cc2-n2cccc2)on1 | 21.2 | – | 0.82 | 3.55 | – | 7.34 | Not Active | 1.06 | 3.21 | Not Active | – | – | – | – | – | –
13 | Cc1cc(CCCOc2c(C)cc(-c3noc(C(F)(F)F)n3)cc2C)on1 [PLECONARIL] | 26.2 | – | – | 3.97 | – | – | Not Active | 2.05 | – | Not Active | Not Active | – | – | – | – | –
14 | CCOC(=O)c1cc(CCCOc2ccc(-c3noc(C(F)(F)F)n3)cc2-n2cccc2)on1 | 57.3 | – | 10.2 | 14.3 | – | – | Not Active | – | – | Not Active | – | – | – | Not Active | – | Not Active
15 | CCOC(=O)c1cc(CCCOc2ccc(-c3noc(C(F)(F)F)n3)cc2C(F)(F)F)on1 | 28.4 | – | 0.03 | 1.04 | – | – | Not Active | 0.01 | 4.89 | Not Active | – | – | – | Not Active | – | –
16 | CCOC(=O)c1cc(CCCOc2c(C)cc(-c3noc(C(F)(F)F)n3)cc2C)on1 | 17.2 | – | 0.07 | 20.4 | – | – | Not Active | 0.94 | – | – | – | – | 11.1 | – | – | –
17 | CCOC(=O)c1cc(CCCOc2c(OC)cc(-c3noc(C(F)(F)F)n3)cc2[N+](=O)[O-])on1 | > 100 | – | 1.19 | 43.8 | – | 2.68 | Not Active | 10.1 | 5.63 | Not Active | – | – | – | – | – | –
18 | CCOC(=O)c1cc(CCCOc2ccc(-c3noc(C(F)(F)F)n3)cc2/N=C/N(C)C)on1 | > 100 | – | 19.9 | – | – | 29.3 | Not Active | – | – | Not Active | – | – | – | – | – | Not Active
19 | Cc1cc(-c2noc(C(F)(F)F)n2)cc(C)c1OCCCc1cc(-c2ccccc2)no1 | > 100 | – | 0.14 | 1.69 | – | 0.53 | – | 0.28 | 0.76 | Not Active | Not Active | – | – | – | – | –
20 | Cc1cc(-c2noc(C(F)(F)F)n2)cc(C)c1OCCCc1cc(C(N)=O)no1 | > 100 | – | 0.07 | – | – | 0.22 | – | 1.69 | 0.5 | – | Not Active | Not Active | – | – | – | –
21 | CCOC(=O)c1cc(CCCOc2ccc(-c3noc(C(F)(F)F)n3)cc2OC)on1 | > 100 | – | 0.49 | 37.3 | 19.4 | 0.66 | Not Active | 3.41 | 59.7 | – | – | – | – | – | – | –
22 | COc1cc(-c2noc(C(F)(F)F)n2)ccc1OCCCc1cc(C(=O)N(C)C)no1 | 68 | 37.8 | 0.03 | 1.66 | 3.28 | 0.04 | – | 0.6 | 1.97 | – | – | – | 51.7 | – | – | –
23 | CN(C)C(=O)c1cc(CCCOc2ccc(-c3noc(C(F)(F)F)n3)cc2N)on1 | 90.8 | 27.8 | 4.47 | 14.3 | – | 0.33 | – | 2.08 | 18.2 | Not Active | – | – | 51.6 | – | – | –
24 | Cc1cc(-c2noc(C(F)(F)F)n2)cc(C)c1OCCCc1cc(-c2ccc(OC(F)(F)F)cc2)no1 | > 100 | – | – | – | – | – | – | – | – | – | – | – | – | – | Not Active | Not Active
25 | CCOC(=O)c1cc(CCCOc2ccc(-c3noc(C(F)(F)F)n3)cc2N)on1 | > 100 | – | 20 | – | – | 14.3 | Not Active | – | – | Not Active | – | – | – | – | – | Not Active
26 | CCOC(=O)c1cc(CCCOc2ccc(-c3noc(C(F)(F)F)n3)cc2F)on1 | 60.2 | – | 0.217 | 24.9 | – | 0.5 | Not Active | 1.35 | – | Not Active | – | – | – | – | – | Not Active
27 | Cc1cc(-c2noc(C(F)(F)F)n2)cc(C)c1OCCCc1cc(C(=O)OC(C)C)no1 | 17.9 | – | 0.19 | – | – | 0.43 | – | 4.09 | 2.43 | – | Not Active | Not Active | – | – | – | –
28 | CC(=O)Nc1cc(-c2noc(C(F)(F)F)n2)ccc1OCCCc1cc(C(=O)N(C)C)no1 | > 100 | – | 30.1 | 73.2 | – | 18.1 | Not Active | 16.1 | – | Not Active | – | – | – | – | – | Not Active
29 | Cc1cc(-c2noc(C(F)(F)F)n2)cc(C)c1OCCCc1cc(C(=O)NCc2ccccc2)no1 | > 100 | – | 1.39 | – | – | 0.25 | – | 14.4 | 0.23 | – | Not Active | Not Active | – | – | – | –
